# Assay outcomes (PubChem BioAssay)
# Most compounds without a hit are left out; they make up all but 2.2% or so of the library.
# DENV2 CPE rescue: DENV2-induced cell death inhibition. 350,000 compounds, 1.7% hits. DENV2-infected cells, cytopathic effect rescue, plate reader. CPE inhibition, % at 9.99 µM; in the data active means CPE inhibition above about 20%, passing the limit was not always enough; inconclusive means no clear call, values can overlap the other calls; tested in BHK-21 cells;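 further: 0% = median of neutral control wells and 100% = median of positive control wells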
# C2C12 statin: protects C2C12 myotubes from simvastatin toxicity; ATP luminescence, 48 h; scaled: DMSO 0, geranylgeraniol control 100; rescue of ATP level, % at 7.49 µM; AID 602340; 330,000 compounds, 0.78% hits;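 active means mean ATP rescue above about 67%, or every replicate alone reaching that limit, limit read from the data, passing the limit was not always enough; inconclusive means no clear call, values can overlap the other calls; inactive means mean under the limit and some replicate under it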;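 further: myotubes were challenged with 10 µM simvastatin during compound exposure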
# E-sel inducer: induces E-selectin expression in human endothelial cells. 260,000 compounds, 0.37% hits. HUVEC E-selectin immunofluorescence imaging; normalized: neutral wells 0, TNF-alpha wells 100. activation, % at 7.58 µM;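 active means mean E-selectin-positive cell signal at least 10% of the positive control, reached in at least 60% of replicates, without over 20% cell loss; inconclusive means no rule given, readout overlaps actives, possibly toxicity-flagged; inactive means the rest, including those meeting only one limit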
# Target sequence (P16581 whole entry, looked up): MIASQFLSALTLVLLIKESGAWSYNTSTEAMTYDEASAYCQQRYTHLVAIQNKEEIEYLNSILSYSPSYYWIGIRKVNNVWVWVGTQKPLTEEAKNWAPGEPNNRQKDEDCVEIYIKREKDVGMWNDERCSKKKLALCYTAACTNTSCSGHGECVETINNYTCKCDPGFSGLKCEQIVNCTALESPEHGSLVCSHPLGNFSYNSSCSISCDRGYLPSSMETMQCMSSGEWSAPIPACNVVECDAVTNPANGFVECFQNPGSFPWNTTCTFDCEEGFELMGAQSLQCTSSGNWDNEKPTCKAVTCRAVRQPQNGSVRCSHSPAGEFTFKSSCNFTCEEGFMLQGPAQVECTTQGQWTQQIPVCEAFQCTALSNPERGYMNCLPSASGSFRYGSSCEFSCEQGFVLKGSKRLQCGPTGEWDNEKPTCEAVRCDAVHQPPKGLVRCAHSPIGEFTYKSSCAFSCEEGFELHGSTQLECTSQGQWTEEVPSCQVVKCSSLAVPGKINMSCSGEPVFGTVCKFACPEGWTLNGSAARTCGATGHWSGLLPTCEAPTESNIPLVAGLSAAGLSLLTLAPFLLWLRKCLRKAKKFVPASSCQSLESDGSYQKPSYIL
#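 Read-out: % PE-positive cells | Test system: HUVEC | Doses: One compound dose added by pin transfer | Buffer or medium: EGM-2 over gelatin coat | Signal: Immunofluorescence imaging | Benchmarks: TNF-alpha, DMSO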
# Starred values were filed as active, the others as inactive; u = inconclusive; x = not tested or not shown.
SMILES,DENV2 CPE rescue,C2C12 statin,E-sel inducer
CC(C)C[C@@H](CN1C(=O)C(=O)NC[C@@H]1CC(C)C)NC(=O)Cc1ccccc1,43*,21,x
CN1CCN(CCCNC(=O)C2CC(=O)N(C3CCCCC3)C2)CC1 (configuration not stated),x,2,x
CCCNC(=O)N1CC2(CN(S(=O)(=O)c3ccccc3)C2)c2c(n(C)c3cc(OC)ccc23)[C@@H]1CO,2,x,0
CO[C@@H]1CN(C)C(=O)c2cc(NS(C)(=O)=O)ccc2OC[C@H](C)N(S(C)(=O)=O)C[C@H]1C,3,10,0
CCCCCNC(=O)C1CC=CCC1C(=O)O (configuration not stated),x,125*,x
O=C(c1ccc(F)cc1)C1CCN(C(=O)c2ccccc2)CC1,-2,6,0
C[C@@H]1CN([C@@H](C)CO)C(=O)c2cc(NS(=O)(=O)c3cn(C)cn3)ccc2O[C@@H](C)CCCCO[C@@H]1CN(C)C,2,x,0
COc1ccc2[nH]cc(C(=O)CCl)c2c1,-5,-31,x
CN(C)C(=O)Nc1ccccc1CC[N+](=O)[O-],x,9,5
Cc1c(Cl)cccc1NC(=O)C1CC(=O)N(C2CCCC2)C1 (configuration not stated),-5,3,-1
COc1ccc2c3c([nH]c2c1)[C@@H](CO)N(C(=O)C1CC1)CC31CN(C(=O)NC(C)C)C1,3,x,0
CCc1cnc(N2[C@H](C#N)[C@@H](c3ccccc3)[C@@H]2CO)s1,2,-27,3
O=c1oc2cc(OCc3ccc(F)cc3F)ccc2cc1-c1ccccn1,x,130*,x
COc1ccc(NC(=O)N(C)C[C@H]2Oc3ccc(NC(=O)Cc4cn(C)c5ccccc45)cc3C(=O)N([C@H](C)CO)C[C@@H]2C)cc1,u,x,32*
COC(=O)CCCC1=CC2=CC(=O)C(C)(OC(=O)c3cccs3)C(=O)C2=CN1CCc1ccccn1 (configuration not stated),24*,-1,0
COCC(COCCCNC(=O)Nc1ccc(Br)cc1)OC (configuration not stated),x,108*,x
C[C@@H]1CN([C@H](C)CO)S(=O)(=O)c2ccc(C#Cc3ccncc3)cc2O[C@@H]1CN(C)C(=O)C1CC1,30*,-9,0
CCC1=C(OC(=O)N(CC)CC)N2C(=O)OC(=NCCOC)[C@]2(Cc2ccccc2)[C@H]2C1=CC[C@H]1C(=O)N(C)C(=O)[C@H]12,7,-3,0
COc1ccc(S(=O)(=O)Nc2cc3c4c(c2)CCN4C(=O)CC3)cc1,60*,-10,x
C[C@H]1CN([C@@H](C)CO)C(=O)c2cc(NC(=O)CCN3CCOCC3)ccc2O[C@@H]1CN(C)Cc1ccc(C(=O)O)cc1,x,39,x
Cc1ccc(S(=O)(=O)N2CC[C@@H]3[C@H](CO)N(C)c4ccc(C#Cc5cccnc5)cc4[C@@H]32)cc1,-5,-32,-1
CCNC(=O)N(CC)C[C@H]1N[C@@](Cc2ccccc2)(C(=O)OC)[C@H]2C(=O)N(Cc3ccccc3)C(=O)[C@@H]12,37*,0,0
CO[C@H]1CC[C@H]2CCN(C)C(=O)[C@H](C)[C@@H](OC)CN(C)C(=O)c3cccc(C#N)c3OC[C@H]1O2,3,2,0
C[C@H](CO)N1C[C@H](C)[C@@H](CN(C)Cc2ccc(Cl)c(Cl)c2)Oc2ccc(NC(=O)Cc3ccccc3)cc2CC1=O,-5,86*,-1
O=C(CNC(=O)c1ccccc1)N/N=C/c1ccc([N+](=O)[O-])s1,-3,x,x
SMILES,DENV2 CPE rescue,C2C12 statin,E-sel inducer
C[C@H](CO)N1C[C@H](C)[C@@H](CN(C)C(=O)Nc2cccc3ccccc23)Oc2ccc(NS(=O)(=O)c3ccc(F)cc3)cc2CC1=O,-3,40,0
Cc1ccc(CNC(=O)c2cccc3c2C(=O)c2ccc(N4CCOCC4)cc2S3(=O)=O)cc1,31*,15,0
C[C@H]1CCCCO[C@H](CN(C)S(=O)(=O)c2cccs2)[C@@H](C)CN([C@@H](C)CO)C(=O)c2cc(NS(=O)(=O)c3cccs3)ccc2O1,14,x,1
Cc1ccc(-c2nc3ncccc3o2)cc1NC(=O)c1ccc([N+](=O)[O-])o1,x,233*,x
O=C(NC1CCCC1)N1CC2(C1)[C@H](c1ccccc1)[C@@H](CO)N2CC1CCOCC1,38*,x,0
C[C@@H]1CN([C@@H](C)CO)C(=O)c2c(c3ccccc3n2C)-c2ccccc2CO[C@@H]1CN(C)C(=O)c1ccc(F)cc1,-7,4,2
Cc1ccc(S(=O)(=O)Nc2ccc3c(c2)CC(=O)N([C@@H](C)CO)C[C@@H](C)[C@@H](CN(C)C(=O)Nc2ccccc2)O3)cc1,39*,-2,x
Cc1ccc(S(=O)(=O)N2CCCCC2)cc1C(=O)NC1CCCCC1,-2,4,x
CCOC(=O)C1=C(C)NC(=O)NC1C1CC=CCC1 (configuration not stated),x,17,x
O=C(C1CC1)N1C[C@@H]2N[C@H](C1)C2c1ccc(-c2ccccc2F)cc1 (some centres not stated),4,x,-1
O=C(Nc1cccc(F)c1)N1CCCCN2[C@H](CO)[C@@H](c3ccc(C#CC4CC4)cc3)[C@@H]2C1,x,x,-1
C[C@H]1CCCCO[C@H](CN(C)C(=O)Cc2ccccc2)[C@@H](C)CN([C@@H](C)CO)C(=O)c2cc(NC(=O)c3ccccc3)ccc2O1,-1,x,x
CN(C)CCCNC(=O)C[C@H]1CC[C@@H]2[C@@H](COc3ccc(NC(=O)C4CCC4)cc3C(=O)N2C)O1,u,6,0
Cn1cnc(S(=O)(=O)N2C[C@H](O)COC[C@H]3O[C@@H](CC(=O)N4CCN(c5ccccc5)CC4)CC[C@@H]32)c1,2,-19,0
Cc1ccc(S(=O)(=O)Nc2ccc3c(c2)C(=O)N([C@@H](C)CO)C[C@H](C)[C@H](CN(C)C(=O)c2ccccc2)OCCCC[C@@H](C)O3)cc1,-6,x,x
O=C(C[C@@H]1C=C[C@H](NC(=O)Nc2cc(F)ccc2F)[C@@H](CO)O1)Nc1ccc(-c2ccccc2)cc1,4,4,1
Cc1cc(C(=O)Nc2cccc3c2O[C@@H](CN(C)Cc2ccc(C(F)(F)F)cc2)[C@@H](C)CN([C@H](C)CO)C3=O)n(C)n1,-1,10,13
O=C(O)C1CCC(=O)N(C2CC2)C1c1ccccc1 (configuration not stated),x,107*,0
C[C@@H]1CCCCO[C@H](CN(C)S(=O)(=O)c2ccccc2)[C@@H](C)CN([C@@H](C)CO)C(=O)c2cc(NC(=O)c3ccncc3)ccc2O1,83*,x,x
C[C@H]1CN([C@@H](C)CO)C(=O)c2cc(-c3ccncc3)cnc2O[C@H]1CN(C)C(=O)c1ccncc1,-6,14,1
CC(=O)N1[C@@H]2c3ccc(-c4cccc(F)c4)c(=O)n3C[C@H]1[C@H](CO)[C@H]2C(=O)NCC1CC1,-2,13,0
COc1ccc(NC(=O)c2c(F)cccc2F)cc1S(=O)(=O)Nc1ccc(Br)cc1,49*,x,x
